Values after ≈ are worked out from the molar mass of the structure shown. Positions of bridges follow the written chain, without caps; N, C: chain ends. Non-standard residues stand in square brackets, D forms with d. Residues, ends and D or L forms follow the SMILES beside them. Nle = CCCC[C@H](N)C(=O)O; Orn = NCCC[C@H](N)C(=O)O

A word on the MIC99: it is the lowest concentration that inhibits either 99% of growth or 99% of the strains tested, depending on the study. High values mean weaker potency, low ones greater potency.

Assay type in all cases: functional
Experiment [1] in a line: Antimicrobial activity against Escherichia coli O6 K5 incubation in bactopeptone. In short, it runs like this:
(§1)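 Microplate killing assay in 1% Bactopeptone (pH 7.0). Log-phase organisms (BHI overnight, 2 h subculture, 37°C, washed), final ~2 × 10^5 cells/ml, with twofold peptide dilutions, 37°C humid chamber 2 h (or 20 h where stated). 5 μl drops plated on blood agar overnight; MMC99 = lowest concentration giving ≥99% inoculum reduction; duplicates.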

The test system of experiment [2] is Candida albicans. Briefly: Antimicrobial activity against Candida albicans ATCC […] incubation in bactopeptone. The settings on record: ATCC 64549. In short, it runs like this: as §1
Experiment [3] has as its system Staphylococcus aureus. Put plainly: Antimicrobial activity against Staphylococcus aureus 1800 (CCUG 1800) incubation in bactopeptone. Summed up:
as §1

Experiment [4] is described as follows: Antimicrobial activity against Escherichia coli O6 K5 incubated in diluted brain heart infusion medium. In short, it runs like this: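 Microplate assay in diluted BHI (1/100 of 3.4%, pH 6.7 to 6.9), log-phase cells at ~2 × 10^5 cells/ml, twofold peptide dilutions, 2 h at 37°C in humid chamber; drops plated on blood agar, CFU counted; MMC99 = minimum concentration giving ≥99% killing of inoculum; duplicates.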

The subject of experiment [5] is Staphylococcus aureus. Briefly: Antimicrobial activity against methicillin resistant Staphylococcus aureus MRS3525 incubated in diluted brain heart infusion medium. Summed up: (§2)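 Log-phase cells (BHI overnight at 37°C with shaking, subcultured 2 h, washed) at about 2 × 10^5 cells/ml final, exposed to twofold peptide dilutions in duplicate or triplicate. Medium: BHIdil (1/100 of 3.4% BHI, pH 6.7–6.9) or 1% Bactopeptone (pH 7.0). 2 h at 37°C, humid. 5-μl drops plated on blood agar overnight for CFU. MMC99 is the lowest concentration giving ≥99% kill.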

Experiment [6] concerns Candida albicans. Put plainly: Antimicrobial activity against […] Candida albicans ATCC […] incubated in diluted brain heart infusion medium. The settings on record: ATCC 6454. Summed up: as §2
Experiment [7] has as its system Staphylococcus aureus. Briefly: Antimicrobial activity against methicillin resistant Staphylococcus aureus MRS3525 incubated in bactopeptone. Summed up: as §2

Consider `CC[C@H](C)[C@H](NC(=O)[C@@H]1CSSC[C@H](NC(=O)[C@H](CCCCN)NC(=O)[C@@H](NC(=O)[C@H](C)NC(=O)[C@H](CCC(=O)O)NC(C)=O)[C@@H](C)O)C(=O)N[C@@H](Cc2ccccc2)C(=O)N[C@@H](C)C(=O)N[C@@H](Cc2c[nH]c3ccccc23)C(=O)N[C@@H](CCC(N)=O)C(=O)N[C@@H](CCCNC(=N)N)C(=O)N[C@@H](CC(N)=O)C(=O)N[C@@H](CCSC)C(=O)N[C@@H](CCCNC(=N)N)C(=O)N[C@@H](CCCCN)C(=O)N[C@@H](C(C)C)C(=O)N[C@@H](CCCNC(=N)N)C(=O)NCC(=O)N2CCC[C@H]2C(=O)N2CCC[C@H]2C(=O)N[C@@H](C(C)C)C(=O)N[C@@H](CO)C(=O)N1)C(=O)N[C@@H](CCCCN)C(=O)N[C@@H](CCCNC(=N)N)C(N)=O` (Ac-EATKCFAWQRNMRKVRGPPVSCIKR-NH2; disulfide 5-22), for which the MIC99 in experiment [1] is more than 100 µg/mL; with Candida albicans [2] it was more than 200 µg/mL; with Staphylococcus aureus [3], 100 µg/mL (≈ 33.3 µM).

Turning to `CC[C@H](C)[C@H](NC(=O)[C@@H]1CSSC[C@H](NC(=O)[C@H](CCCCN)NC(=O)[C@@H](NC(=O)[C@H](C)NC(=O)[C@H](CCC(=O)O)NC(C)=O)[C@@H](C)O)C(=O)N[C@@H](Cc2ccccc2)C(=O)N[C@@H](CCC(N)=O)C(=O)N[C@@H](Cc2c[nH]c3ccccc23)C(=O)N[C@@H](CCCCN)C(=O)N[C@@H](CCCNC(=N)N)C(=O)N[C@@H](CC(N)=O)C(=O)N[C@@H](CCSC)C(=O)N[C@@H](CCCNC(=N)N)C(=O)N[C@@H](CCCCN)C(=O)N[C@@H](C(C)C)C(=O)N[C@@H](CCCNC(=N)N)C(=O)NCC(=O)N2CCC[C@H]2C(=O)N2CCC[C@H]2C(=O)N[C@@H](C(C)C)C(=O)N[C@@H](CO)C(=O)N1)C(=O)N[C@@H](CCCCN)C(=O)N[C@@H](CCCNC(=N)N)C(N)=O` (Ac-EATKCFQWKRNMRKVRGPPVSCIKR-NH2; disulfide 5-22), the MIC99 in experiment [1] stood at 12 µg/mL (≈ 3.92 µM); against Candida albicans [2] it was 50 µg/mL (≈ 16.3 µM); with Staphylococcus aureus [3], 25 µg/mL (≈ 8.17 µM).

Consider `CC[C@H](C)[C@H](NC(=O)[C@@H]1CSSC[C@H](NC(=O)[C@H](CCCCN)NC(=O)[C@@H](NC(=O)[C@H](C)NC(=O)[C@H](CCC(=O)O)NC(C)=O)[C@@H](C)O)C(=O)N[C@@H](Cc2ccccc2)C(=O)N[C@@H](CCC(N)=O)C(=O)N[C@@H](Cc2c[nH]c3ccccc23)C(=O)N[C@@H](CCC(N)=O)C(=O)N[C@@H](CCCNC(=N)N)C(=O)N[C@@H](C)C(=O)N[C@@H](CCSC)C(=O)N[C@@H](CCCNC(=N)N)C(=O)N[C@@H](CCCCN)C(=O)N[C@@H](C(C)C)C(=O)N[C@@H](CCCNC(=N)N)C(=O)NCC(=O)N2CCC[C@H]2C(=O)N2CCC[C@H]2C(=O)N[C@@H](C(C)C)C(=O)N[C@@H](CO)C(=O)N1)C(=O)N[C@@H](CCCCN)C(=O)N[C@@H](CCCNC(=N)N)C(N)=O` (Ac-EATKCFQWQRAMRKVRGPPVSCIKR-NH2; disulfide 5-22), for which the results for the MIC99 (in experiment [1]; against Candida albicans [2]; in the experiment with Staphylococcus aureus [3]) were 100 µg/mL (≈ 33.2 µM), 37 µg/mL (≈ 12.3 µM) and 50 µg/mL (≈ 16.6 µM), respectively.

For `CCCC[C@H](NC(=O)[C@H](CCCNC(=N)N)NC(=O)[C@H](CCC(N)=O)NC(=O)[C@H](Cc1c[nH]c2ccccc12)NC(=O)[C@H](CCC(N)=O)NC(=O)[C@H](Cc1ccccc1)NC(=O)[C@@H](N)CS)C(=O)N[C@@H](CCSC)C(=O)N[C@@H](CCCNC(=N)N)C(=O)N[C@@H](CCCCN)C(=O)N[C@H](C(=O)N[C@@H](CCCNC(=N)N)C(=O)O)C(C)C` (H-CFQWQR[Nle]MRKVR-OH), the MIC99 (in experiment [1]; in the experiment with Candida albicans [2]; in the experiment on Staphylococcus aureus [3]) was 50 µg/mL (≈ 30.3 µM) each time.

As for `CSCC[C@H](NC(=O)[C@H](CCCN)NC(=O)[C@H](CCCNC(=N)N)NC(=O)[C@H](CCC(N)=O)NC(=O)[C@H](Cc1c[nH]c2ccccc12)NC(=O)[C@H](CCC(N)=O)NC(=O)[C@H](Cc1ccccc1)NC(=O)[C@@H](N)CS)C(=O)N[C@@H](CCCNC(=N)N)C(=O)N[C@@H](CCCCN)C(=O)N[C@H](C(=O)N[C@@H](CCCNC(=N)N)C(=O)O)C(C)C` (H-CFQWQR[Orn]MRKVR-OH), the figures for the MIC99 (in experiment [1]; with Candida albicans [2]; against Staphylococcus aureus [3]) were 25 µg/mL (≈ 15.1 µM), 25 µg/mL (≈ 15.1 µM) and 50 µg/mL (≈ 30.3 µM), respectively.

As for `CCCC[C@H](NC(=O)[C@H](Cc1c[nH]c2ccccc12)NC(=O)[C@H](CCC(N)=O)NC(=O)[C@H](Cc1ccccc1)NC(=O)[C@@H](N)CS)C(=O)N[C@@H](CCCNC(=N)N)C(=O)N[C@@H](CC(N)=O)C(=O)N[C@@H](CCSC)C(=O)N[C@@H](CCCNC(=N)N)C(=O)N[C@@H](CCCCN)C(=O)N[C@H](C(=O)N[C@@H](CCCNC(=N)N)C(=O)O)C(C)C` (H-CFQW[Nle]RNMRKVR-OH), the MIC99 turned out to be 50 µg/mL (≈ 30.5 µM) in experiment [1], 25 µg/mL (≈ 15.3 µM) with Candida albicans [2] and 50 µg/mL (≈ 30.5 µM) with Staphylococcus aureus [3].

Take `CSCC[C@H](NC(=O)[C@H](CC(N)=O)NC(=O)[C@H](CCCNC(=N)N)NC(=O)[C@H](CCCN)NC(=O)[C@H](Cc1c[nH]c2ccccc12)NC(=O)[C@H](CCC(N)=O)NC(=O)[C@H](Cc1ccccc1)NC(=O)[C@@H](N)CS)C(=O)N[C@@H](CCCNC(=N)N)C(=O)N[C@@H](CCCCN)C(=O)N[C@H](C(=O)N[C@@H](CCCNC(=N)N)C(=O)O)C(C)C` (H-CFQW[Orn]RNMRKVR-OH): the MIC99 came out at 25 µg/mL (≈ 15.3 µM) in experiment [1], 25 µg/mL (≈ 15.3 µM) with Candida albicans [2] and 50 µg/mL (≈ 30.5 µM) against Staphylococcus aureus [3].

Turning to H-AFQWQRNMRKVR-OH, the MIC99 was more than 25 µg/mL in experiment [4]; 14 µg/mL in the experiment with Staphylococcus aureus [5]; 12 µg/mL against Candida albicans [6]; more than 100 µg/mL in the experiment on Staphylococcus aureus [7]; more than 100 µg/mL in experiment [1]; more than 100 µg/mL against Candida albicans [2].

For H-CAQWQRNMRKVR-OH, the MIC99 in experiment [4] is 12 µg/mL; in the experiment on Staphylococcus aureus [5], 7 µg/mL; against Candida albicans [6] it was 12 µg/mL.

As for H-CFALKKAMKKVR-OH, the MIC99 in experiment [1] was 25 µg/mL; with Candida albicans [2], 25 µg/mL; against Staphylococcus aureus [3], 50 µg/mL.

Regarding H-CFAWKRNMRKVR-OH, the MIC99 in experiment [1] worked out at 50 µg/mL; in the experiment with Candida albicans [2] it was 25 µg/mL; against Staphylococcus aureus [3], 25 µg/mL.

For the compound H-CFAWQRNMRKVR-OH, the MIC99 in experiment [4] was determined as 6 µg/mL; in the experiment on Staphylococcus aureus [5], 3.5 µg/mL; against Candida albicans [6], 6 µg/mL; against Staphylococcus aureus [7], 100 µg/mL; in experiment [1], 50 µg/mL; in the experiment on Candida albicans [2], 25 µg/mL.

As to H-CFQAQRNMRKVR-OH, the MIC99 in experiment [4] was 25 µg/mL; in the experiment on Staphylococcus aureus [5] it was 14 µg/mL; against Candida albicans [6], 12 µg/mL; against Staphylococcus aureus [7], more than 100 µg/mL; in experiment [1] it was more than 100 µg/mL; in the experiment with Candida albicans [2], more than 100 µg/mL.

Consider H-CFQWARNMRKVR-OH, for which the MIC99 in experiment [4] was 12 µg/mL; against Staphylococcus aureus [5] it was 3.5 µg/mL; in the experiment on Candida albicans [6], 12 µg/mL; in the experiment on Staphylococcus aureus [7], 100 µg/mL; in experiment [1] it was 50 µg/mL; in the experiment on Candida albicans [2] it was 50 µg/mL.

As to H-CFQWKRAMRKVR-OH, the MIC99 (in experiment [1]; against Candida albicans [2]; against Staphylococcus aureus [3]) was 12 µg/mL throughout.

For the compound H-CFQWKRNMRKVR-OH, the MIC99 (in experiment [1]; with Candida albicans [2]; in the experiment on Staphylococcus aureus [3]) was 25 µg/mL throughout.

As to H-CFQWQANMRKVR-OH, the figures for the MIC99 (in experiment [4]; against Staphylococcus aureus [5]; in the experiment on Candida albicans [6]) were 12 µg/mL, 7 µg/mL and 12 µg/mL, respectively.

As to H-CFQWQRAMRKVR-OH, the MIC99 in experiment [4] was 6 µg/mL; with Staphylococcus aureus [5], 3.5 µg/mL; with Candida albicans [6], 6 µg/mL; in the experiment on Staphylococcus aureus [7], 50 µg/mL; in experiment [1], 25 µg/mL; in the experiment with Candida albicans [2] it was 25 µg/mL.

Turning to H-CFQWQRNARKVR-OH, the MIC99 in experiment [4] is 12 µg/mL; against Staphylococcus aureus [5], 3.5 µg/mL; in the experiment on Candida albicans [6] it was 25 µg/mL; in the experiment on Staphylococcus aureus [7], more than 100 µg/mL; in experiment [1] it was 50 µg/mL; in the experiment on Candida albicans [2], 50 µg/mL.

Take H-CFQWQRNMAKVR-OH: the MIC99 in experiment [4] is 25 µg/mL; in the experiment with Staphylococcus aureus [5], 7 µg/mL; with Candida albicans [6], 25 µg/mL; against Staphylococcus aureus [7], more than 100 µg/mL; in experiment [1], more than 100 µg/mL; in the experiment on Candida albicans [2] it was more than 100 µg/mL.

Consider H-CFQWQRNMRAVR-OH, for which the MIC99 is 12 µg/mL in experiment [4]; 3.5 µg/mL against Staphylococcus aureus [5]; 25 µg/mL against Candida albicans [6]; more than 100 µg/mL against Staphylococcus aureus [7]; 100 µg/mL in experiment [1]; more than 100 µg/mL in the experiment on Candida albicans [2].

H-CFQWQRNMRKAR-OH: the MIC99 in experiment [4] is 12 µg/mL; against Staphylococcus aureus [5] it was 3.5 µg/mL; with Candida albicans [6] it was 25 µg/mL; against Staphylococcus aureus [7], more than 100 µg/mL; in experiment [1], 50 µg/mL; in the experiment with Candida albicans [2] it was 50 µg/mL.

In the case of H-CFQWQRNMRKVA-OH, the MIC99 was 12 µg/mL in experiment [4]; 7 µg/mL in the experiment on Staphylococcus aureus [5]; 25 µg/mL in the experiment with Candida albicans [6]; more than 100 µg/mL against Staphylococcus aureus [7]; more than 100 µg/mL in experiment [1]; more than 100 µg/mL with Candida albicans [2].

For the origin of these results see ChEMBL document CHEMBL1212784, “Structure-microbicidal activity relationship of synthetic fragments derived from the antibacterial alpha-helix of human lactoferrin” (2010).
